For assay [1], the target named is T1, 1-phosphatidylinositol 4,5-bisphosphate phosphodiesterase gamma-2 (Homo sapiens, UniProt P16885).
T1 sequence (P16885 whole entry): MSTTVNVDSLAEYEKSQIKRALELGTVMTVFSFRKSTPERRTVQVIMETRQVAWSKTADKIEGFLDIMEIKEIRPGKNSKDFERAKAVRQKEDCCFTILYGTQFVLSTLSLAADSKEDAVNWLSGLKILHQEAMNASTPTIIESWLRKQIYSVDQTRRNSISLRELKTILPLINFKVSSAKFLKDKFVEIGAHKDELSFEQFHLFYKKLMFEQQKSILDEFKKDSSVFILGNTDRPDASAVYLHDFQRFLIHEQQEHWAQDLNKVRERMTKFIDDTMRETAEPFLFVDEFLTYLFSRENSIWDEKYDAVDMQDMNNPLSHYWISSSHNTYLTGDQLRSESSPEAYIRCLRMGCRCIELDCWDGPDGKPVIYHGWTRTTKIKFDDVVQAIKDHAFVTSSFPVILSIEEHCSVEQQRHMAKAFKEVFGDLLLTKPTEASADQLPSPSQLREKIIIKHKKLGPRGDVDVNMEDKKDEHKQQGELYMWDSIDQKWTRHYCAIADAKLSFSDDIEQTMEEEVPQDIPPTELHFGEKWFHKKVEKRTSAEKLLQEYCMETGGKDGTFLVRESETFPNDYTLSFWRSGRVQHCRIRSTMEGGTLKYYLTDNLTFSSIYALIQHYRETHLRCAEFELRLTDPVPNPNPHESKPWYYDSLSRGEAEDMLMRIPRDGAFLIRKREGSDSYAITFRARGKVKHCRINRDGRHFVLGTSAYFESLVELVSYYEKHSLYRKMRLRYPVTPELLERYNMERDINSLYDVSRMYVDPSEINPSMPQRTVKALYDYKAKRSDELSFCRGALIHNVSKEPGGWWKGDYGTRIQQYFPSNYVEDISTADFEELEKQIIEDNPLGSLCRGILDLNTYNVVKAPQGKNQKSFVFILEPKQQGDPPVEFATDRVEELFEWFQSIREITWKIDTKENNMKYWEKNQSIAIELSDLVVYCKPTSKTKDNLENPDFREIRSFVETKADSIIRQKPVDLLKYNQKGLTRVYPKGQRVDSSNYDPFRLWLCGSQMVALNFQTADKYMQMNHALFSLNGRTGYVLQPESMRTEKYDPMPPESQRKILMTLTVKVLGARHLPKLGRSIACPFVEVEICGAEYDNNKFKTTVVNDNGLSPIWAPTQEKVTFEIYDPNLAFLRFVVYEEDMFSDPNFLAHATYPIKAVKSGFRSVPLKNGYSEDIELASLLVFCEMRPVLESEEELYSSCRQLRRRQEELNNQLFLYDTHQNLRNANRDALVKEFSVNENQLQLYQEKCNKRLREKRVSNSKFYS
The assay can be described thus: Inhibition of recombinant phospholipase C gamma2 expressed in baculovirus infected Sf9 cells using [3H]PIP2 by flashplate biochemical assay. The procedure, abridged: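 Full-length His-tagged PLC-γ2 from baculovirus-infected Sf-9 cells, purified by Talon IMAC. Plates coated 24 h at room temperature with 3H-PIP2 (0.1 µCi/well); enzyme plus inhibitor in 50 mM Tris-HCl, 200 mM NaCl, 100 µM CaCl2, 100 µM EGTA, 100 µM spermine, 0.5 mM deoxycholate, pH 7.4, 5% v/v DMSO final. Scintillation signal loss read at room temperature, typically 30 min; CPM compared with control wells.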

Assay [2] deals with T2, 1-phosphatidylinositol 4,5-bisphosphate phosphodiesterase gamma-2 (Homo sapiens) (UniProt P16885).
T2 sequence (whole entry): T1 sequence (P16885 whole entry)
The assay can be described thus: Inhibition of phospholipase C gamma2 in human A431 cells assessed as reduction of calcium release after 45 mins by FLIPR assay. Conditions: A-431. It is filed as cell-based. The method in brief:
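A431 squamous carcinoma cells seeded at 4 × 10^5 per well and kept overnight at 37 °C, 5% CO2. Medium replaced with doubling dilutions of compound in HBSS starting at 100 µM. Calcium 3 dye added with probenecid (2.5 mM final), 45 min at 37 °C, then calcium release read by FLIPR at 37 °C.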

Assay [3] addresses T2, 1-phosphatidylinositol 4,5-bisphosphate phosphodiesterase gamma-2 (Homo sapiens). The assay can be described thus: Inhibition of phospholipase C gamma2 in human A431 cells assessed as reduction of calcium release at 25 uM after 45 mins by FLIPR assay. It is filed as cell-based. The following applies: A-431. The method in brief: (§1)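 A431 cells seeded overnight at 4 × 10^5 per well, then given compound in HBSS. Calcium 3 dye with 2.5 mM probenecid, 45 min at 37 °C, FLIPR read at 37 °C. Scoring was semi-quantitative: any decrease in calcium release at 50 µM scored +, at 25 µM ++.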

For assay [4] the target is unchanged. In words: Inhibition of recombinant phospholipase C gamma2 expressed in baculovirus infected Sf9 cells at 50 uM using [3H]PIP2 by flashplate biochemical assay. The method in brief:
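3H-PIP2 Flashplate assay with His-tagged full-length PLC-γ2 from infected Sf-9 cells. Substrate-coated wells (0.1 µCi/well) incubated with enzyme and compound in Tris/NaCl/CaCl2/EGTA/spermine/deoxycholate buffer, pH 7.4, 5% DMSO, room temperature, typically 30 min. Percent inhibition at 50 µM from two measurements, based on CPM versus control wells.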

Assay [5] shares this target. In words: Inhibition of phospholipase C gamma2 in human A431 cells assessed as reduction of calcium release at 50 uM after 45 mins by FLIPR assay. It counts as cell-based. Conditions: A-431. The method in brief:
as §1

The source of these data is ChEMBL document CHEMBL1153409, “The identification of novel PLC-gamma inhibitors using virtual high throughput screening” (Bioorg Med Chem, 2009).

The structures appear in SMILES notation. The source made the active and inactive calls. The rule behind the calls is not given here.

The IC50 is the midpoint of a concentration-inhibition curve. For orientation: inhibition means how much of the control response was suppressed.

Regarding `O=C(NCCc1ccccc1)c1cc2cccc([N+](=O)[O-])c2[nH]1`, the IC50 in assay [1] is 1 µM. Further, the GC50 in assay [2] was 15 µM.
As for `O=S(=O)(Oc1ccc(-c2cnc3ccccc3n2)cc1)c1ccccc1`, the “Calcium release inhibition activity at 25 uM” value in assay [3] is “Active”. The inhibition in assay [4] is 100%.
Consider `O=C(Nc1nc2ccccc2c(=O)s1)c1ccc(Cl)cc1`, for which, in assay [1], the half-inhibitory concentration (IC50) came out at 2 µM. The GC50 entry in assay [2] is “inactive”.
In the case of `O=C1C2Nc3ccc(Br)cc3C2N=CN1CCc1ccccc1` (centres undefined), the inhibition in assay [4] came to 100%. For the same compound, the GC50 entry in assay [2] was “inactive”.
With `COc1ccc2c(c1)C1N=CN(CCc3c[nH]c4ccccc34)C(=O)C1N2` (centres undefined), the inhibition in assay [4] was 89%. In assay [5], the “Decrease in calcium release (active/inactive call)” value was “Active”.
For the compound `COc1ccc(-c2cc3nnc(-c4ccccc4)nc3s2)cc1`, in assay [1], the half-inhibitory concentration (IC50) came to 4 µM. Further, the GC50 result in assay [2] was “inactive”.
On to `Nc1c(C(=O)Nc2cccc(Cl)c2)sc2nc3c(cc12)C(=O)CCC3`, for which the inhibition in assay [4] amounted to 100%. Further, the GC50 entry in assay [2] is “inactive”.
For `N#Cc1ccc(/C=C2/N=C(c3ccccc3)OC2=O)cc1`, the IC50 in assay [1] was found to be 2 µM. Moreover, the GC50 result in assay [2] was “inactive”.
Take `COc1ccc(Cl)cc1C(=O)Nc1nc2ccc([N+](=O)[O-])cc2s1`: in assay [3], the “Calcium release inhibition activity at 25 uM” value was “Active”. In addition, in assay [4], the inhibition is 100%.
Take `Cc1ccc(S(=O)(=O)NC2=NC(=O)/C(=C\c3ccccc3)S2)cc1`: in assay [4], the inhibition is 82%. Moreover, the GC50 in assay [2] amounted to 15 µM.
For `Cc1ccc(NC(=O)c2sc3nc4c(cc3c2N)C(=O)CCC4)cc1`, the inhibition in assay [4] amounted to 100%. Also, the GC50 result in assay [2] is “inactive”.
As to `COc1ccc2[nH]c(C(=O)Nc3nc4ccccc4s3)cc2c1`, the half-maximal inhibitory concentration (IC50) in assay [1] amounted to 5 µM. The GC50 result in assay [2] was “inactive”.
In the case of `O=C1C2Nc3ccc(Br)cc3C2N=CN1CCc1ccc(F)cc1` (centres undefined), the inhibition in assay [4] was 100%. The GC50 result in assay [2] is “inactive”.
Regarding `CCCc1nnc(NC(=O)c2cc([N+](=O)[O-])cc([N+](=O)[O-])c2)s1`, in assay [4], the inhibition amounted to 100%. Besides, the GC50 result in assay [2] is “inactive”.
For `Cc1ccc(/C=C2\C(=O)NC(=O)N(c3ccc(Cl)cc3)C2=O)s1`, in that order: 6% and 5 µM.
As for `O=C1C2Nc3ccc(Br)cc3C2N=CN1CCC1=CCCCC1` (centres undefined), in assay [4], the inhibition is 100%. In assay [2], the GC50 entry was “inactive”.
Turning to `Cc1ccc2c(c1)N/C(=C\C(=O)c1ccc(Cl)cc1)C(=O)O2`, the inhibition in assay [4] amounted to 100%. In assay [2], the GC50 stood at 22 µM.
For `O=C(NC(=O)c1ccccc1Cl)Nc1ccc2c(c1)S(=O)(=O)C=C2`, the IC50 in assay [1] came out at 9.5 µM. Further, in assay [2], the GC50 result was “inactive”.
For the compound `O=C(Nc1ccc(Cl)cc1)c1cc2cccc([N+](=O)[O-])c2[nH]1`, the IC50 in assay [1] was 1 µM. Besides, in assay [2], the GC50 entry is “inactive”.
With `COc1ccc(-c2nnc(NC(=O)c3cccs3)s2)cc1`, the inhibition in assay [4] came out at 100%. For the same compound, in assay [2], the GC50 entry was “inactive”.
For `O=C(Nc1ccccc1)Nc1nnc(-c2cccs2)s1`, in that order: 100% and “inactive”.
`CCOc1ccc2c(c1)C1N=CN(Cc3ccccc3)C(=O)C1N2` (centres undefined): the inhibition in assay [4] turned out to be 89%. Moreover, the GC50 result in assay [2] was “inactive”.
Regarding `O=C1OC(c2ccc([N+](=O)[O-])cc2)=N/C1=C/c1cccs1`, the 50% inhibitory concentration (IC50) in assay [1] was 12 µM. Besides, the “Decrease in calcium release (active/inactive call)” value in assay [5] is “Active”.
On to `O=C(Nc1ccc2oc(=O)ccc2c1)c1ccc(-c2cccc(Cl)c2)o1`, for which the “Calcium release inhibition activity at 25 uM” value in assay [3] was “Active”. Also, the inhibition in assay [4] is 100%.
Regarding `Nc1c(C(=O)Nc2cccc(Cl)c2)sc2nc(-c3cccs3)ccc12`, in assay [4], the inhibition came out at 100%. Also, the “Decrease in calcium release (active/inactive call)” value in assay [5] is “Active”.
As for `O=C(Nc1cccc(Cl)c1)Nc1nnc(-c2ccc3c(c2)OCO3)s1`, the inhibition in assay [4] amounted to 85%. For the same compound, the “Decrease in calcium release (active/inactive call)” value in assay [5] was “Active”.
Turning to `COc1ccc(S(=O)(=O)n2ccc(-c3ccc4c(c3)CCC(C)(C)O4)n2)cc1`, the IC50 in assay [1] is 3 µM. The GC50 in assay [2] is 30 µM.
In the case of `Nc1c(C(=O)Nc2cccc(F)c2)sc2nc(-c3ccc(F)cc3)ccc12`, the inhibition in assay [4] is 100%. In addition, the “Decrease in calcium release (active/inactive call)” value in assay [5] was “Active”.
With `O=[N+]([O-])c1cc(-c2nc(-c3ccccn3)no2)cs1`, the IC50 in assay [1] worked out at 2 µM. For the same compound, in assay [2], the GC50 result was “inactive”.
Regarding `O=C1NN(c2ccccc2)C(=O)/C1=C/c1coc2ccc(Cl)cc2c1=O`, in assay [4], the inhibition was determined as 27%. Moreover, in assay [2], the GC50 came out at 18 µM.
Take `CCCOc1ccc(-c2nnc(NC(=O)c3cccs3)s2)cc1`: in assay [4], the inhibition was 67%. The GC50 entry in assay [2] was “inactive”.
Consider `CC(=O)c1ccc(Nc2nnc(-c3ccncc3)s2)cc1`, for which the “Calcium release inhibition activity at 25 uM” value in assay [3] was “Active”. Moreover, the inhibition in assay [4] is 100%.
Take `O=c1/c(=C/c2ccncc2)sc2n1CN(c1ccc(Cl)cc1)CN=2`: the inhibition in assay [4] turned out to be 100%. The GC50 in assay [2] turned out to be 15 µM.
Consider `O=c1/c(=C/c2ccccc2[N+](=O)[O-])sc2nc(-c3ccc(F)cc3)nn12`, for which the inhibition in assay [4] was found to be 100%. The GC50 in assay [2] amounted to 15 µM.
Turning to `Clc1cccc(-c2nc(-c3ccc(-c4ccon4)s3)no2)c1`, the half-maximal inhibitory concentration (IC50) in assay [1] turned out to be 1 µM. The GC50 result in assay [2] is “inactive”.
On to `O=C(Nc1ccc(S(=O)(=O)Nc2nccs2)cc1)c1cccs1`, for which the inhibition in assay [4] turned out to be 82%. Besides, the GC50 result in assay [2] is “inactive”.
With `Cc1ccc(NC(=O)c2sc3nc4c(cc3c2N)C(=O)CCC4)cc1Cl`, the inhibition in assay [4] came to 100%. For the same compound, the GC50 result in assay [2] was “inactive”.
